Measurements from publication PMC2807935 (Naunyn-Schmiedeberg's Archives of Pharmacology, 2010).
Values joined by “and” are separate entries in the source; they are usually repeats but may differ in a detail not shown here. Equal entries are not always repeated.

Tests used:
[1] = at 200 mg; ref Brune and Hinz [2004]; Hinz et al. [2007]; cited from earlier work
[2] = Pharmacokinetics of oral etoricoxib in plasma, CSF and tissue exudate; assay type: in vivo, human; details: for Tmax: t max
[3] = system: PGE2 production in tissue; test: PGE2 concentrations in tissue exudate; assay type: in vivo, human
Procedure, shortened: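 Patients given oral 120 mg or placebo at 7.00 am on postoperative day 1 after non-cemented hip arthroplasty. Hip drain emptied 1 h before each scheduled time (0, 1, 3, 8, 12, 24 h), then exudate collected over 60 min. Exudate centrifuged, supernatant frozen at −30°C. PGE2 measured by enzyme immunoassay (LOQ 15 pg/mL). Times are collection-interval midpoints; changes expressed versus baseline.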

[4] = Secondary clinical parameters: pain scores, analgesic consumption, side effects; assay type: in vivo, human
COX-2 = details: after a single dose of 120 mg; ref Dallob et al. [2003]; cited from earlier work
plasma proteins = details: ref Agrawal et al. [2003b]; cited from earlier work
[5] = post-dose, monkeys; ref Riendeau et al. [2001]; cited from earlier work
[6] = cited from earlier work
[7] = patient R02, 50% of peak concentrations
[8] = patient R06, 50% of peak concentrations

Cc1ccc(-c2cc(C(F)(F)F)nn2-c2ccc(S(N)(=O)=O)cc2)cc1 [celecoxib]
Bioavailability [1]: 20–60%

Cc1ccc(-c2ncc(Cl)cc2-c2ccc(S(C)(=O)=O)cc2)cn1 [etoricoxib]
CSF concentration ([2]; 1 h later than in plasma): > 29 ng/mL | CSF concentration at 1 h as part of the peak CSF concentration ([2]; 1 h post-dose): 34% | Etoricoxib in tissue exudate ([2]; 2.5 h): virtually no drug detected | Concentration in CSF as fraction of that in plasma at corresponding times ([2]; AUC0–24h and max. concentration ratios): 1/20 | Cmax ([2]; CSF, n = 5, mean (± SD)): 68.4 (30.6) ng/mL | Time to plateau in plasma and CSF ([2]; both compartments): about 2 h | Plasma concentration ([2]; during the first hour after 120 mg oral): > 360 ng/mL | Cmax ([2]; human, CSF, oral, 120 mg, c max, n = 5, mean (± SD)): ~70 ng/mL | Tmax ([2]; human, CSF, oral, 120 mg, n = 5, median (range)): 8 h | AUC(0-t) ([2]; human, CSF, po, 120 mg, AUC0–24h, n = 5, 120 mg oral, mean (± SD)): 955 ng·h/mL | Kp at 8 h ([2]; human, CSF/plasma, oral, 120 mg, CSF/plasma conc. ratio at t max, n = 5, mean (± SD), at 8 h): 0.06 | Kp ([2]; human, CSF/unbound plasma, oral, 120 mg, CSF/plasma ratio of the unbound fractions (CSF/Pu), at equilibrium (2–24 h), estimated): ~0.56 | Cmax ([2]; human, plasma, oral, 120 mg, c max, plasma, n = 5 subgroup, mean (± SD)): 1440 ng/mL | Cmax ([2]; human, plasma, oral, 120 mg, c max, n = 8 (all patients), mean (± SD)): 1740 ng/mL | Tmax ([2]; human, plasma, oral, 120 mg, plasma, n = 5 subgroup, median (range)): 4 h | Tmax ([2]; human, plasma, oral, 120 mg, n = 8 (all patients), median (range)): 3 h | Individual CSF lag times with respect to (50%) peak plasma concentration ([2]; in all but one case): ≤ 2 h | Time to meaningful (COX-2 inhibitory) CSF concentrations ([2]; in nearly all patients): ≤ 2 h | Max. CSF/plasma conc. ratio ([2]; individual maximal concentration ratios, between 3 and 12 h, mean ± SD, n = 5): 7.3 (2.1) % | Time of peak CSF concentration ([2]; mean concentration-time curve, CSF): 8 h | Lag time plasma vs. CSF ([2]; mean of patients): 2 h | Lag time plasma vs. tissue exudate ([2]; mean of patients): 3.8 h | Lag time plasma vs. tissue exudate ([2]; median of patients, without correction for the delay of sampling): 4 h | CSF/plasma ratio AUC0–24h ([2]; n = 5, mean (range) of individual ratios): 4.4% and 4.4 (2–7) % | CSF/plasma conc. ratio at t max ([2]; n = 5, mean (± SD), at 8 h): 6.3 (2.0) % | t max for CSF/plasma conc. ratio ([2]; n = 5, median (range)): 8 (3–12) h | Lag time plasma vs. CSF ([2]; patient R01, 50% of peak concentrations): 1 h | Lag time plasma vs. tissue exudate ([2]; patient R01, with respect to 50% of peak concentrations): 4 h | Lag time plasma vs. CSF [2, 7]: 2 h | Lag time plasma vs. tissue exudate [2, 7]: 4 h | Lag time plasma vs. CSF ([2]; patient R05, in brackets: invalid data due to missing values): (2) h | Lag time plasma vs. CSF [2, 8]: 0 h | Lag time plasma vs. tissue exudate [2, 8]: 1.5 h | Lag time plasma vs. tissue exudate ([2]; patient R07, 50% of peak concentrations): 6.5 h | Lag time plasma vs. CSF ([2]; patient R07, in brackets: invalid data due to missing values): (3) h | Lag time plasma vs. CSF ([2]; patient R09, 50% of peak concentrations): 7 h | CSF peak concentration ([2]; patient R09, 8 h post-medication): 108 ng/mL | Median CSF lag time with respect to 50% of the peak concentration in plasma ([2]; patient R09 not included): 0.5 h | Range of CSF lag time with respect to 50% of the peak concentration in plasma ([2]; patient R09 not included): 0 to 2 h | Lag time plasma vs. tissue exudate ([2]; patient R10, 50% of peak concentrations): 3 h | Lag time plasma vs. CSF ([2]; patient R10, in brackets: invalid data due to missing values): (0) h | Lag time plasma vs. CSF ([2]; patient R12, 50% of peak concentrations): 0 h | PGE2 concentration in tissue exudate, overall for all values (PGE2 Hip, n = 88) ([3]; 120 mg etoricoxib oral, day 1 post-surgery, n = 8, mean (SD)): 11.9 (10.2) ng/mL | PGE2 concentration in tissue exudate ([3]; 0.5 h after 120 mg oral, midpoint of collection interval, mean (SD)): 18.1 (8.8) ng/mL | PGE2 concentration in tissue exudate ([3]; 1.5 h after 120 mg oral, mean (SD)): 24.4 (10.5) ng/mL | PGE2 concentration in tissue exudate ([3]; 2.5 h after 120 mg oral, mean (SD)): 20.9 (16.1) ng/mL | PGE2 concentration in tissue exudate ([3]; 5.0 h after 120 mg oral, mean (SD)): 16.9 (13.6) ng/mL | PGE2 concentration in tissue exudate ([3]; 7.5 h after 120 mg oral, mean (SD)): 12.1 (9.3) ng/mL | PGE2 concentration in tissue exudate ([3]; 9.5 h after 120 mg oral, mean (SD)): 7.9 (6.0) ng/mL | PGE2 concentration in tissue exudate ([3]; 11.5 h after 120 mg oral, mean (SD)): 6.4 (5.1) ng/mL | PGE2 concentration in tissue exudate ([3]; 17.5 h after 120 mg oral, mean (SD)): 6.2 (6.2) ng/mL | PGE2 concentration in tissue exudate ([3]; 23.5 h after 120 mg oral, mean (SD)): 2.3 (0.7) ng/mL | Duration of the significant PGE2 difference to placebo ([3]; till the end of the observation period): 18 h | PGE2 concentration in tissue exudate ([3]; time point Pre (baseline), n = 8, mean (SD)): 7.7 (5.4) ng/mL | Time after medication at which the PGE2 difference to placebo became significant ([3]; tissue exudate samples, material produced about 2 h after medication): 5 h | Perioperative side effects ([4]; 120 mg oral on postoperative day 1): no perioperative side effects related to the administration of etoricoxib | Postoperative pain and opioid consumption versus placebo ([4]; both groups received standard IT and parenteral pain medication, study not designed to detect differences): no meaningful differences | Ex vivo whole blood IC50 of COX-2 inhibition (COX-2): about 360 ng/mL | Bound to plasma proteins (plasma proteins): 92% | Onset of antipyretic action [5]: about 2 h | Time after administration within which etoricoxib interferes with surgical pain ([6]; patients, ref Clarke et al. [2009]): ≤ 2 h | Time after surgery before which etoricoxib was not analgesic ([6]; thyroid surgery, ref Smirnov et al. [2008]): ≥ 6 h
